In paper PMC12676294 (ACS Omega, 2025):

Test: Potentiometric titration: protonation constants of the ligands
Assay type: physicochemical
Settings: T = 25.0 °C; I = 0.1 M KNO3
Method in brief: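 Ligand (about 1 mM, 16 mL) with 5–9 mM HClO4 titrated with carbonate-free NaOH (about 0.1 M) under argon with stirring, at 25.0 ± 0.1 °C in 0.1 M KNO3. Glass electrode calibrated as an H+ concentration probe by Gran's method; pKw fixed at 13.78. Points accepted at drift <0.5 mV/min, pH 2–12, 55–130 points per dataset. Stepwise constants were refined from the titration curves.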

NC(=O)CN1CCNC(=O)c2cccc(n2)C(=O)NCCN(CC(N)=O)CC1 [Py2am, 2-[9-(Carbamoylmethyl)-2,13-dioxo-3,6,9,12,18-pentaazabicyclo[12.3.1]octadeca-1(17),14(18),15-trien-6-yl]acetamide]
Stepwise protonation constant Log K, HL: 5.1 (1)
